Here are results for 13 compounds from ChEMBL document CHEMBL1955860, “Design, synthesis, and biological evaluation of 4-arylmethyl-1-phenylpyrazole and 4-aryloxy-1-phenylpyrazole derivatives as novel androgen receptor antagonists” (Bioorg Med Chem, 2012).

A short description of series [1]: Anticancer activity against human LNCaP-hr cells assessed as prostate specific antigen level at 1 uM after 3 days by enzyme immunoassay relative to control. The class given is functional. In a few lines:
(§1)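 LNCaP-hr cells (CRPC model, T877A AR) seeded at 40,000 cells/well in phenol red-free RPMI1640 with 10% DCC-FBS; compounds at 1–10 µM added next day; secreted PSA measured and expressed as % of control; n = 3.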

Series [2] can be described thus: Anticancer activity against human LNCaP-hr cells assessed as prostate specific antigen level at 10 uM after 3 days by enzyme immunoassay relative to control. The class given is functional. In a few lines:
as §1

Series [3] in a line: Anticancer activity against human LNCaP-hr cells xenografted in BALB/c athymic nude mouse assessed as change in tumor volume at 100 mg/kg, po qd after 28 days relative to control. The class given is functional. In a few lines: (§2)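 Mice castrated, then given LNCaP-hr cells (5 × 10⁷ cells/mL in PBS/Matrigel 1:1) s.c. in flank the same day; grouped at ~100–300 mm³ tumor volume (n = 6/group); from next day, oral dosing in 0.5% methylcellulose vehicle, bid or qd, 28 days. T/C% = tumor volume increase in treated/vehicle group × 100; serum/plasma PSA at end by ELISA.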
(A xenograft is tissue or cells of one species grown in another, often human tumour cells in immunodeficient mice.)

Series [4] can be described thus: Anticancer activity against human LNCaP-hr cells xenografted in BALB/c athymic nude mouse assessed as prostate specific antigen level in plasma at 100 mg/kg, po qd after 28 days relative to control. It is filed as functional. In a few lines: as §2
Series [5] can be described thus: Anticancer activity against human LNCaP-hr cells xenografted in BALB/c athymic nude mouse assessed as change in tumor volume at 50 mg/kg, po bid after 28 days relative to control. It is filed as functional. In a few lines:
as §2

Series [6] can be described thus: Anticancer activity against human LNCaP-hr cells xenografted in BALB/c athymic nude mouse assessed as prostate specific antigen level in plasma at 50 mg/kg, po bid after 28 days relative to control. The class given is functional. In a few lines:
as §2

Series [7] has as its system Mus musculus. The series is described as follows: Toxicity in athymic nude BALB/c mouse xenografted with human LNCaP-hr cells assessed as body weight loss at 40 mg/kg, po bid after 28 days. It is filed as organism-based. Set-up: dose 40 mg/kg, route oral. The settings on record: in vivo. In a few lines:
(§3)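 Castrated mice bearing s.c. LNCaP-hr xenografts (n = 6/group), dosed orally twice daily for 28 days in 0.5% methylcellulose vehicle; body weight tracked over the treatment period versus castration + vehicle controls.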

The test system of series [8] is Mus musculus. Kind of series: Toxicity in athymic nude BALB/c mouse xenografted with human LNCaP-hr cells assessed as body weight loss at 50 mg/kg, po bid after 28 days. Further details: dose 50 mg/kg, route oral. To be noted: in vivo. It is filed as organism-based. In a few lines:
as §3

Series [9] can be described thus: Anticancer activity against human LNCaP-hr cells xenografted in BALB/c athymic nude mouse assessed as prostate specific antigen level in plasma at 40 mg/kg, po bid after 28 days relative to control. It is filed as functional. In a few lines: as §2
A short description of series [10]: Anticancer activity against human LNCaP-hr cells xenografted in BALB/c athymic nude mouse assessed as change in tumor volume at 20 mg/kg, po bid after 28 days relative to control. The class given is functional. In a few lines:
as §2

Series [11] in a line: Anticancer activity against human LNCaP-hr cells xenografted in BALB/c athymic nude mouse assessed as change in tumor volume at 40 mg/kg, po bid after 28 days relative to control. It is filed as functional. In a few lines:
as §2

Series [12] relates to Mus musculus. Kind of series: Toxicity in athymic nude BALB/c mouse xenografted with human LNCaP-hr cells assessed as body weight loss at 20 mg/kg, po bid after 28 days. To be noted: in vivo. The class given is organism-based. Set-up: dose 20 mg/kg, route oral. In a few lines:
as §3

Series [13] is described as follows: Anticancer activity against human LNCaP-hr cells xenografted in BALB/c athymic nude mouse assessed as prostate specific antigen level in plasma at 20 mg/kg, po bid after 28 days relative to control. It is filed as functional. In a few lines: as §2

Structures are written as SMILES. Bounds are passed on as bounds.

Consider `Cc1nn(-c2ccc(C#N)c(Cl)c2)c(C)c1Cc1ccc(C(=O)N(C)C)cc1`, for which the Activity in series [1] is on record as 21%.
Still for that read-out and setting: as for `Cc1nn(-c2ccc(C#N)c(Cl)c2)c(C)c1Cc1ccc(C(=O)NCCO)cc1`, the figure is 33%.
Take `Cc1nn(-c2ccc(C#N)c(Cl)c2)c(C)c1Oc1ccc(C(=O)NCC(C)(C)O)cc1`: the results for the Activity in series [1] and in [2] were 33% and >100%, respectively.
As to `Cc1nn(-c2ccc(C#N)c(Cl)c2)c(C)c1Cc1ccc(C(N)=O)cc1`, the Activity in [1] was found to be 76%.
`Cc1nn(-c2ccc(C#N)c(Cl)c2)c(C)c1Oc1ccc(C(=O)N2CCOCC2)cc1`: the Activity in series [1] and in [2] was 22% throughout.
`CC(=O)Nc1ccc(Oc2c(C)nn(-c3ccc(C#N)c(Cl)c3)c2C)cn1`: the Activity worked out at 11% in series [1] and 39% in series [2].
In the same order, the values of `CC(=O)Nc1ccc(Oc2c(C)nn(-c3ccc(C#N)c(Cl)c3)c2C)nc1` are 8% and 14%.
The term T/C denotes the ratio of treated to control. For `CC(O)(CS(=O)(=O)c1ccc(F)cc1)C(=O)Nc1ccc(C#N)c(C(F)(F)F)c1` (configuration not stated) [BICALUTAMIDE], the values for the T/C in series [3] and in [4] were 37% and 142%, respectively. Besides, in [2], the Activity is given as >100%.
Consider `Cc1nn(-c2ccc(C#N)c(Cl)c2)c(C)c1Cc1ccc(C(=O)N2CCOCC2)cc1`, for which, in [1], the Activity was determined as 35%.
With `Cc1nn(-c2ccc(C#N)c(Cl)c2)c(C)c1Cc1ccc(C(=O)NC(C)(C)C)cc1`, the Activity is 33% in [1] and 57% in series [2].
Turning to `Cc1nn(-c2ccc(C#N)c(Cl)c2)c(C)c1Oc1ccc(NC(=O)C(C)(C)C)cn1`, the results for the T/C in [5] and in [6] were 2% and 17%, respectively. Moreover, the Activity in series [1] was found to be 8%; in [2], 5%.
Turning to `Cc1nn(-c2ccc(C#N)c(Cl)c2)c(C)c1Cc1cccc(C(N)=O)c1`, the Activity in series [1] was 21%; in series [2] it was 35%.
In the case of `Cc1nn(-c2ccc(C#N)c(Cl)c2)c(C)c1Cc1ccc(C(=O)NCC(C)(C)O)cc1`, the Activity result with Mus musculus [7] is reported as “Non-toxic”; in [1] it was 27%; in the series with Mus musculus [8], “Non-toxic”; in the series with Mus musculus [12] it was “Non-toxic”; in [2], 31%. Moreover, the T/C is reported as 23% in series [9], 15% in [10], 3% in series [11] and 88% in series [13].
